Data published in ChEMBL document CHEMBL1142454, “Synthesis and evaluation of novel 4-amino-4,6-androstadiene-3,17-dione: an analog of formestane” (2008).

System: SNB-19
Test: Antitumor activity against human SNB-19 cells assessed as reduction of cell growth at 10 uM after 48 hrs by SRB assay
Format: functional
Set-up: scale not given: the % may be the effect or the level left
Outline: (§1)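 NCI 60-cell-line primary screen, single dose 10^-5 M (final). Cells grown in RPMI 1640 with 5% FBS and 2 mM L-glutamine, seeded at 5000–40,000 cells/well and preincubated 24 h at 37 °C, 5% CO2. Compound is dissolved in DMSO, diluted in medium with gentamicin, and exposed 48 h. Cells are fixed with 10% TCA (final) and stained with 0.4% SRB; absorbance is read at 515 nm. Readout is growth percentage.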

| Compound | Activity [%] |
| --- | --- |
| C[C@]12CCC(=O)C(Oc3ccccc3)=C1CC[C@@H]1[C@@H]2CC[C@]2(C)C(=O)CC[C@@H]12 | 114.92 |
| CCOC1=C2CC[C@@H]3[C@H](CC[C@]4(C)C(=O)CC[C@@H]34)[C@@]2(C)CCC1=O | 112.3 |

System: MCF7
Test: Antitumor activity against human doxorubicin-resistant MCF7 cells assessed as reduction of cell growth at 10 uM after 48 hrs by SRB assay
Format: functional
Set-up: scale not given: the % may be the effect or the level left
Outline: (§2)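 NCI-60 one-dose primary screen at 10^-5 M final. Cells grown in RPMI 1640 with 5% FBS and 2 mM L-glutamine, plated at 5000–40,000 cells/well and preincubated 24 h at 37 °C, 5% CO2. Drug stocks in DMSO, diluted in medium with gentamicin. Exposure 48 h, then fixed in situ with TCA (10% final) for 60 min at 4 °C. Stained with 0.4% SRB in 1% acetic acid, bound dye solubilized in 10 mM trizma base, absorbance read at 515 nm. Reported as mean growth percent; negative values indicate cell kill.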

| Compound | Activity [%] |
| --- | --- |
| C[C@]12CCC(=O)C(Oc3ccccc3)=C1CC[C@@H]1[C@@H]2CC[C@]2(C)C(=O)CC[C@@H]12 | 90.34 |
| CCOC1=C2CC[C@@H]3[C@H](CC[C@]4(C)C(=O)CC[C@@H]34)[C@@]2(C)CCC1=O | 97.45 |

System: SK-MEL-28
Test: Antitumor activity against human SK-MEL-28 cells assessed as reduction of cell growth at 10 uM after 48 hrs by SRB assay
Format: functional
Set-up: scale not given: the % may be the effect or the level left
Outline: as §1

| Compound | Activity [%] |
| --- | --- |
| C[C@]12CCC(=O)C(Oc3ccccc3)=C1CC[C@@H]1[C@@H]2CC[C@]2(C)C(=O)CC[C@@H]12 | 119.81 |
| CCOC1=C2CC[C@@H]3[C@H](CC[C@]4(C)C(=O)CC[C@@H]34)[C@@]2(C)CCC1=O | 135.2 |

System: SF-268
Test: Antitumor activity against human SF-268 cells assessed as reduction of cell growth at 10 uM after 48 hrs by SRB assay
Format: functional
Set-up: scale not given: the % may be the effect or the level left
Outline: as §1

| Compound | Activity [%] |
| --- | --- |
| C[C@]12CCC(=O)C(Oc3ccccc3)=C1CC[C@@H]1[C@@H]2CC[C@]2(C)C(=O)CC[C@@H]12 | 113.44 |
| CCOC1=C2CC[C@@H]3[C@H](CC[C@]4(C)C(=O)CC[C@@H]34)[C@@]2(C)CCC1=O | 128.3 |

System: UO-31
Test: Antitumor activity against human UO-31 cells assessed as reduction of cell growth at 10 uM after 48 hrs by SRB assay
Format: functional
Set-up: scale not given: the % may be the effect or the level left
Outline: as §2

| Compound | Activity [%] |
| --- | --- |
| C[C@]12CCC(=O)C(Oc3ccccc3)=C1CC[C@@H]1[C@@H]2CC[C@]2(C)C(=O)CC[C@@H]12 | 76.98 |
| CCOC1=C2CC[C@@H]3[C@H](CC[C@]4(C)C(=O)CC[C@@H]34)[C@@]2(C)CCC1=O | 85.82 |

System: DU-145
Test: Antitumor activity against human DU145 cells assessed as reduction of cell growth at 10 uM after 48 hrs by SRB assay
Format: functional
Set-up: scale not given: the % may be the effect or the level left
Outline: as §1

| Compound | Activity [%] |
| --- | --- |
| C[C@]12CCC(=O)C(Oc3ccccc3)=C1CC[C@@H]1[C@@H]2CC[C@]2(C)C(=O)CC[C@@H]12 | 107.32 |
| CCOC1=C2CC[C@@H]3[C@H](CC[C@]4(C)C(=O)CC[C@@H]34)[C@@]2(C)CCC1=O | 123.2 |

System: HCC 2998
Test: Antitumor activity against human HCC2998 cells assessed as reduction of cell growth at 10 uM after 48 hrs by SRB assay
Format: functional
Set-up: scale not given: the % may be the effect or the level left
Outline: as §1

| Compound | Activity [%] |
| --- | --- |
| C[C@]12CCC(=O)C(Oc3ccccc3)=C1CC[C@@H]1[C@@H]2CC[C@]2(C)C(=O)CC[C@@H]12 | 128.78 |
| CCOC1=C2CC[C@@H]3[C@H](CC[C@]4(C)C(=O)CC[C@@H]34)[C@@]2(C)CCC1=O | 125.75 |

System: OVCAR-4
Test: Antitumor activity against human OVCAR4 cells assessed as reduction of cell growth at 10 uM after 48 hrs by SRB assay
Format: functional
Set-up: scale not given: the % may be the effect or the level left
Outline: as §1

| Compound | Activity [%] |
| --- | --- |
| C[C@]12CCC(=O)C(Oc3ccccc3)=C1CC[C@@H]1[C@@H]2CC[C@]2(C)C(=O)CC[C@@H]12 | 100.72 |
| CCOC1=C2CC[C@@H]3[C@H](CC[C@]4(C)C(=O)CC[C@@H]34)[C@@]2(C)CCC1=O | 96.98 |

System: RPMI-8226
Test: Antitumor activity against human RPMI 8226 cells assessed as reduction of cell growth at 10 uM after 48 hrs by SRB assay
Format: functional
Set-up: scale not given: the % may be the effect or the level left
Outline: as §1

| Compound | Activity [%] |
| --- | --- |
| C[C@]12CCC(=O)C(Oc3ccccc3)=C1CC[C@@H]1[C@@H]2CC[C@]2(C)C(=O)CC[C@@H]12 | 87.07 |

System: HT-29
Test: Antitumor activity against human HT-29 cells assessed as reduction of cell growth at 10 uM after 48 hrs by SRB assay
Format: functional
Set-up: scale not given: the % may be the effect or the level left
Outline: as §1

| Compound | Activity [%] |
| --- | --- |
| C[C@]12CCC(=O)C(Oc3ccccc3)=C1CC[C@@H]1[C@@H]2CC[C@]2(C)C(=O)CC[C@@H]12 | 100.27 |
| CCOC1=C2CC[C@@H]3[C@H](CC[C@]4(C)C(=O)CC[C@@H]34)[C@@]2(C)CCC1=O | 98.16 |

System: MDA-MB-231
Test: Antitumor activity against human MDA-MB-231/ATCC cells assessed as reduction of cell growth at 10 uM after 48 hrs by SRB assay
Format: functional
Set-up: scale not given: the % may be the effect or the level left
Outline: as §1

| Compound | Activity [%] |
| --- | --- |
| C[C@]12CCC(=O)C(Oc3ccccc3)=C1CC[C@@H]1[C@@H]2CC[C@]2(C)C(=O)CC[C@@H]12 | 109.86 |
| CCOC1=C2CC[C@@H]3[C@H](CC[C@]4(C)C(=O)CC[C@@H]34)[C@@]2(C)CCC1=O | 106.73 |

System: SN12C
Test: Antitumor activity against human SN12C cells assessed as reduction of cell growth at 10 uM after 48 hrs by SRB assay
Format: functional
Set-up: scale not given: the % may be the effect or the level left
Outline: as §1

| Compound | Activity [%] |
| --- | --- |
| C[C@]12CCC(=O)C(Oc3ccccc3)=C1CC[C@@H]1[C@@H]2CC[C@]2(C)C(=O)CC[C@@H]12 | 90.07 |
| CCOC1=C2CC[C@@H]3[C@H](CC[C@]4(C)C(=O)CC[C@@H]34)[C@@]2(C)CCC1=O | 110.6 |

System: not listed separately
Test: Antitumor activity against human HCT 116 cells assessed as reduction of cell growth at 10 uM after 48 hrs by SRB assay
Format: functional
Set-up: scale not given: the % may be the effect or the level left
Outline: as §1

| Compound | Activity [%] |
| --- | --- |
| C[C@]12CCC(=O)C(Oc3ccccc3)=C1CC[C@@H]1[C@@H]2CC[C@]2(C)C(=O)CC[C@@H]12 | 99.87 |
| CCOC1=C2CC[C@@H]3[C@H](CC[C@]4(C)C(=O)CC[C@@H]34)[C@@]2(C)CCC1=O | 103.2 |

System: TK-10
Test: Antitumor activity against human TK-10 cells assessed as reduction of cell growth at 10 uM after 48 hrs by SRB assay
Format: functional
Set-up: scale not given: the % may be the effect or the level left
Outline: as §2

| Compound | Activity [%] |
| --- | --- |
| C[C@]12CCC(=O)C(Oc3ccccc3)=C1CC[C@@H]1[C@@H]2CC[C@]2(C)C(=O)CC[C@@H]12 | 122.99 |
| CCOC1=C2CC[C@@H]3[C@H](CC[C@]4(C)C(=O)CC[C@@H]34)[C@@]2(C)CCC1=O | 100.6 |

System: SF-295
Test: Antitumor activity against human SF-295 cells assessed as reduction of cell growth at 10 uM after 48 hrs by SRB assay
Format: functional
Set-up: scale not given: the % may be the effect or the level left
Outline: as §1

| Compound | Activity [%] |
| --- | --- |
| C[C@]12CCC(=O)C(Oc3ccccc3)=C1CC[C@@H]1[C@@H]2CC[C@]2(C)C(=O)CC[C@@H]12 | 124.31 |
| CCOC1=C2CC[C@@H]3[C@H](CC[C@]4(C)C(=O)CC[C@@H]34)[C@@]2(C)CCC1=O | 114 |

System: NCI-H23
Test: Antitumor activity against human NCI-H23 cells assessed as reduction of cell growth at 10 uM after 48 hrs by SRB assay
Format: functional
Set-up: scale not given: the % may be the effect or the level left
Outline: as §1

| Compound | Activity [%] |
| --- | --- |
| C[C@]12CCC(=O)C(Oc3ccccc3)=C1CC[C@@H]1[C@@H]2CC[C@]2(C)C(=O)CC[C@@H]12 | 97.57 |
| CCOC1=C2CC[C@@H]3[C@H](CC[C@]4(C)C(=O)CC[C@@H]34)[C@@]2(C)CCC1=O | 101.11 |

System: PC-3
Test: Antitumor activity against human PC-3 cells assessed as reduction of cell growth at 10 uM after 48 hrs by SRB assay
Format: functional
Set-up: scale not given: the % may be the effect or the level left
Outline: as §1

| Compound | Activity [%] |
| --- | --- |
| C[C@]12CCC(=O)C(Oc3ccccc3)=C1CC[C@@H]1[C@@H]2CC[C@]2(C)C(=O)CC[C@@H]12 | 89.25 |
| CCOC1=C2CC[C@@H]3[C@H](CC[C@]4(C)C(=O)CC[C@@H]34)[C@@]2(C)CCC1=O | 96.5 |

System: HOP-62
Test: Antitumor activity against human HOP-62 cells assessed as reduction of cell growth at 10 uM after 48 hrs by SRB assay
Format: functional
Set-up: scale not given: the % may be the effect or the level left
Outline: as §1

| Compound | Activity [%] |
| --- | --- |
| C[C@]12CCC(=O)C(Oc3ccccc3)=C1CC[C@@H]1[C@@H]2CC[C@]2(C)C(=O)CC[C@@H]12 | 106.47 |
| CCOC1=C2CC[C@@H]3[C@H](CC[C@]4(C)C(=O)CC[C@@H]34)[C@@]2(C)CCC1=O | 103.52 |

System: MDA-MB-435
Test: Antitumor activity against human MDA-MB-435 cells assessed as reduction of cell growth at 10 uM after 48 hrs by SRB assay
Format: functional
Set-up: scale not given: the % may be the effect or the level left
Outline: as §1

| Compound | Activity [%] |
| --- | --- |
| C[C@]12CCC(=O)C(Oc3ccccc3)=C1CC[C@@H]1[C@@H]2CC[C@]2(C)C(=O)CC[C@@H]12 | 113.61 |
| CCOC1=C2CC[C@@H]3[C@H](CC[C@]4(C)C(=O)CC[C@@H]34)[C@@]2(C)CCC1=O | 104.79 |

System: OVCAR-8
Test: Antitumor activity against human OVCAR8 cells assessed as reduction of cell growth at 10 uM after 48 hrs by SRB assay
Format: functional
Set-up: scale not given: the % may be the effect or the level left
Outline: as §1

| Compound | Activity [%] |
| --- | --- |
| C[C@]12CCC(=O)C(Oc3ccccc3)=C1CC[C@@H]1[C@@H]2CC[C@]2(C)C(=O)CC[C@@H]12 | 93.48 |
| CCOC1=C2CC[C@@H]3[C@H](CC[C@]4(C)C(=O)CC[C@@H]34)[C@@]2(C)CCC1=O | 98.96 |

System: UACC-62
Test: Antitumor activity against human UACC-62 cells assessed as reduction of cell growth at 10 uM after 48 hrs by SRB assay
Format: functional
Set-up: scale not given: the % may be the effect or the level left
Outline: as §2

| Compound | Activity [%] |
| --- | --- |
| C[C@]12CCC(=O)C(Oc3ccccc3)=C1CC[C@@H]1[C@@H]2CC[C@]2(C)C(=O)CC[C@@H]12 | 87.46 |
| CCOC1=C2CC[C@@H]3[C@H](CC[C@]4(C)C(=O)CC[C@@H]34)[C@@]2(C)CCC1=O | 90.78 |
